Test results from ChEMBL document CHEMBL1122194, “Prodrugs of L-cysteine as liver-protective agents. 2(RS)-Methylthiazolidine-4(R)-carboxylic acid, a latent cysteine” (J Med Chem, 1982).

Assays:
Mus musculus [1] = species on record: Mus musculus; assay: Tested for Protection from Acetaminophen-Induced Liver Necrosis in Mice, Number of animals(mice) with liver necrosis was determined after 0 hour; format: functional
Mus musculus [2] = species on record: Mus musculus; assay: Tested for Protection from Acetaminophen-Induced Liver Necrosis in Mice (in 10 animals) and the deaths were observed after the 48 hours due to liver necrosis; format: functional
Outline: (§1)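 Male Swiss-Webster mice (18–33 g) were randomized and given acetaminophen 750 mg/kg. Protective agents or saline followed 30 min later. Deaths were counted over 48 h with food and water ad libitum, then survivors were killed by cervical dislocation. Livers were formalin-fixed and sectioned, stained with H&E and Gomori reticulum stain, and necrosis was graded 0 to 4+ by Mitchell criteria. Counts pooled up to two independent experiments.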

Mus musculus [3] = species on record: Mus musculus; assay: Tested for Protection from Acetaminophen-Induced Liver Necrosis in Mice, Number of animals(mice) with grade 4+ liver necrosis was determined after 48 hr
Mus musculus [4] = species on record: Mus musculus; assay: Tested for Protection from Acetaminophen-Induced Liver Necrosis in Mice, Number of animals(mice) with grade 3+ liver necrosis was determined after 48 hours
Mus musculus [5] = species on record: Mus musculus; assay: Tested for Protection from Acetaminophen-Induced Liver Necrosis in Mice, Number of animals(mice) with grade 2+ liver necrosis was determined after 48 hours
Mus musculus [6] = species on record: Mus musculus; assay: Tested for Protection from Acetaminophen-Induced Liver Necrosis in Mice, necrosis was determined after 3 hour; format: functional
Mus musculus [7] = species on record: Mus musculus; assay: Tested for 10 animals(mice) and the deaths were observed after the 48 hours due to liver necrosis; format: functional; outline: as §1
[8] = Lethal dose after intraperitoneal administration in mice was determined; format: toxicity, organism-based; conditions: mouse, in vivo, ip
Mus musculus [9] = species on record: Mus musculus; assay: Tested for Protection from Acetaminophen-Induced Liver Necrosis in Mice (18 animals) and the deaths were observed after the 48 hours due to liver necrosis; Death due to hemorrhagic necrosis of the liver; format: functional; outline: as §1
Mus musculus [10] = species on record: Mus musculus; assay: Tested for Protection from Acetaminophen-Induced Liver Necrosis in Mice (in 17 animals) and the deaths were observed after the 48 hours due to liver necrosis; format: functional; outline: as §1
Mus musculus [11] = species on record: Mus musculus; assay: Tested for Protection from Acetaminophen-Induced Liver Necrosis in Mice, Number of animals(mice) with liver necrosis was determined after 1 hr; format: functional
Mus musculus [12] = species on record: Mus musculus; assay: Tested for 17 animals(mice) and the deaths were observed after the 48 hours due to liver necrosis; format: functional; outline: as §1
Mus musculus [13] = species on record: Mus musculus; assay: Tested for Protection from Acetaminophen-Induced Liver Necrosis in Mice (in 18 animals) and the deaths were observed after the 48 hours due to liver necrosis; format: functional; outline: as §1

| SMILES | No. of animals with liver necrosis (Mus musculus [1]) | No. of animals with grade 4+ liver necrosis (Mus musculus [3]) | No. of animals with grade 3+ liver necrosis (Mus musculus [4]) | further results |
| --- | --- | --- | --- | --- |
| CC(=O)Nc1ccc(O)cc1.O=C(O)C1CSCN1 | 1 | 2 | 4 | Deaths (Mus musculus [2]): 4; No. of animals with grade 2+ liver necrosis (Mus musculus [5]): 1 |
| O=C(O)C1CSCN1 (configuration not stated) [TIMONACIC] | 9 |  |  | No. of animals with liver necrosis (Mus musculus [6]): 1; Deaths (Mus musculus [7]): 3; LD50 [8]: 164 mg/kg |
| CC(=O)Nc1ccc(O)cc1.CC1N[C@H](C(=O)O)CS1 | 17 | 1 |  | Deaths (Mus musculus [9]): 1 |
| CC(=O)Nc1ccc(O)cc1 [ACETAMINOPHEN] | 1 | 8 | 7 | Deaths (Mus musculus [10]): 11; No. of animals with grade 2+ liver necrosis (Mus musculus [5]): 1 |
| CC(=O)N[C@@H](CS)C(=O)O [ACETYLCYSTEINE] | 15 |  |  | No. of animals with liver necrosis (Mus musculus [11]): 2; Deaths (Mus musculus [12]): 0 |
| CC(=O)N[C@@H](CS)C(=O)O.CC(=O)Nc1ccc(O)cc1 | 13 | 1 | 1 | Deaths (Mus musculus [13]): 1; No. of animals with liver necrosis (Mus musculus [11]): 3 |
| CC1N[C@H](C(=O)O)CS1 (some centres not stated) | 17 |  |  | Deaths (Mus musculus [12]): 0 |
